Reference: paper PMC2874468 (Journal of the American Chemical Society, 2010)
“And” between values parts separate entries of the source, which are not always exact repeats. Equal entries are not always repeated.

Experiments:
A. aeolicus IspH = biological target: T1, A. aeolicus IspH (Aquifex aeolicus, UniProt O67625); assay: IspH enzyme inhibition assay; format: biochemical
T1 sequence (O67625 1-289): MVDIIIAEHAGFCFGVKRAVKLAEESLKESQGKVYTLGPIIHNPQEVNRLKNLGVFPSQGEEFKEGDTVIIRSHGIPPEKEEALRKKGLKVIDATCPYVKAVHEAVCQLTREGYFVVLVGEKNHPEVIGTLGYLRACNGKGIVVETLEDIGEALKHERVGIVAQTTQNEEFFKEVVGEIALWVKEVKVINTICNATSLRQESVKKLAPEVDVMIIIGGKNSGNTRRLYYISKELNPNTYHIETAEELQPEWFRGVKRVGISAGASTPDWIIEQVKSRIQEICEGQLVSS
In short: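 Ni-NTA-purified recombinant enzyme expressed in E. coli BL-21(DE3). Cluster reconstituted anaerobically with DTT, elemental sulfur and FeCl3 until A410/A280 reached about 0.38. Run anaerobically at room temperature in pH 8.0 Tris·HCl/NaCl/5% glycerol with 0.4 mM dithionite, 2 mM methyl viologen and 72 nM enzyme, across varied HMBPP. Initial rates at 732 nm fitted to Michaelis-Menten.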

IspH = conditions: cited from earlier work
[1] = biological target: farnesyl diphosphate synthase; conditions: read-out: Ki, farnesyl diphosphate synthase inhibition; previous work ref 22; cited from earlier work

Row | Structure (SMILES) | activity in IspH inhibition (in words) (A. aeolicus IspH) | also measured
1 | C/C(=C\COP(=O)(O)OP(=O)(O)O)CO [HMBPP, E-4-hydroxy-3-methyl-but-2-enyl diphosphate] |  | Km (A. aeolicus IspH; read-out: KM for HMBPP, reconstituted A. aeolicus IspH, Michaelis-Menten fit): 5 µM and 7 µM
2 | O=P(O)(O)OP(=O)(O)O [PPi] |  | IspH inhibition (weak inhibitors) (IspH): ~ 1 mM
3 | N#CCOP(=O)(O)OP(=O)(O)O [compound 15, Cyanomethyl diphosphate] | far less active than their acetylenic counterparts | 
4 | N#CCCOP(=O)(O)OP(=O)(O)O [compound 16, 2-Cyanoethyl diphosphate] | far less active than their acetylenic counterparts | 
5 | Cc1ccc[n+](CC(O)(P(=O)([O-])O)P(=O)(O)O)c1 (stereo not shown) [compound 18] |  | Ki [1]: ~20 nM
6 | O=P(O)(O)OP(=O)(O)OCc1ccc(Cl)nc1 [compound 29, (6-Chloropyridin-3-yl)-methyl-diphosphate] | lack of activity | 
7 | C#CC(=O)O [propiolic acid] | poor activity | 
